High-throughput results deposited in PubChem BioAssay by several laboratories.
SENP6 inh: SENP6 protease inhibitors, primary screen, biochemical, luminescence, uHTS | inhibition, % at 10 µM | AID 2599, 2010 | Sentrin-specific protease 6 (Homo sapiens), Q9GZR1 | hit rate 1.8% among 330,000 | Recombinant SENP6 catalytic domain, aminoluciferin luminescence;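 active = inhibition above about 50% at the single tested dose, limit read from the data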;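 also: plate controls were DMSO wells with enzyme for no effect and DMSO wells lacking enzyme for full effect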
SENP1 inh: human SENP1 catalytic domain inhibitors, primary screen, biochemical, FRET, uHTS. Sentrin-specific protease 1 (Homo sapiens), Q9P0U3. inhibition, % at 10 µM. recombinant SENP1 catalytic domain, CyPet-SUMO1-YPet FRET cleavage. hit rate 0.21% among 360,000;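 active = inhibition at least 30% at 10 µM, raw YFP signal under a set limit, fluorescence ratio 0.5 to 1.5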;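 also: 0% = enzyme with DMSO and 100% = no enzyme wells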
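Compound: 10 µM single point, 0.5% DMSO; Test system: hSENP1 catalytic domain, recombinant; Timing: 50 min reaction at room temperature; Technique: FRET, CFP and YFP emission; Control set: no-enzyme wells low, DMSO-plus-enzyme wells high control.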
SENP7 inh: SENP7 protease inhibitors, primary screen, biochemical, luminescence, uHTS | inhibition, % at 5 µM | hit rate 1.5% among 330,000 | AID 434973, 2010 | recombinant SENP7, Z-RLRGG-aminoluciferin luminescence, 40 min;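 active = inhibition above about 50% at the single test dose, limit read from the data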;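 also: plate controls were DMSO with enzyme for no effect and no enzyme buffer wells for full effect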
Target sequence (Q9BQF6 706-1050 limits assumed): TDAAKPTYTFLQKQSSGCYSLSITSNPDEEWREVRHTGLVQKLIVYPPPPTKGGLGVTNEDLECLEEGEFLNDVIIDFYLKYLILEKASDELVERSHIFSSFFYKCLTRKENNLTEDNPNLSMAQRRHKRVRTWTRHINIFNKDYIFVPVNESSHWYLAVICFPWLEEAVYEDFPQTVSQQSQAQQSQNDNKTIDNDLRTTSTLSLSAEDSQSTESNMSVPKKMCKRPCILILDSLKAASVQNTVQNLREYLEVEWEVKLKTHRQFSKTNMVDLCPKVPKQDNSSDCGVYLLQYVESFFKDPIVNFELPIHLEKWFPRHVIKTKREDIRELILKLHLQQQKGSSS
SENP8 block-1: SENP8 protease inhibitors, primary screen, biochemical, luminescence. AID 2540, 2010. Sentrin-specific protease 8 (Homo sapiens), Q96LD8. purified SENP8, Z-RLRGG-aminoluciferin cleavage. inhibition, % at 10 µM. hit rate 1.2% among 330,000; in the data active = inhibition above about 50%
Platelet DG rel: inhibitors of platelet dense granule secretion, primary screen, cell-based, MLPCN, human platelets; human platelet-rich plasma, SFLLRN dense granule ATP release, luminescence; inhibition, %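 (compounds screened at 7.5 µM in platelet-rich plasma)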; hit rate 0.22% among 300,000; AID 1663, 2009;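 active = mean replicate score, as percent of positive control, at or above 50; inconclusive = mean below 50 but at least one replicate at or above 50; inactive = mean and every replicate below 50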
SENP8 block-2: human SENP8 protease inhibitors, primary screen, biochemical, fluorescence, Nedd8 protein substrate, uHTS | Sentrin-specific protease 8 (Homo sapiens), Q96LD8 | recombinant SENP8 | inhibition, % at 20 µM | hit rate 0.64% among 360,000; in the data active = inhibition mostly above about 40%, no sharp cut-off; inactive = mostly below about 27%
Starred values were filed as active, the others as inactive; ? = inconclusive; . = not tested or not shown. The list is not random: actives were taken first. Their share in the collection is about 2.6%.

SMILES	SENP6 inh	SENP1 inh	SENP7 inh	SENP8 block-1	Platelet DG rel	SENP8 block-2
COc1cccc(N=Nc2ccc3cccnc3c2O)c1	90.5*	5.2	78.6*	83.8*	6.8	23.9
COc1cccc(CN(C)S(=O)(=O)c2c(C)noc2C)c1OC	-11.6	0.0	4.0	-6.6	.	10.4
C/C(=N/NC(=O)c1ccc(C(C)(C)C)cc1)c1ccccn1	5.4	0.6	16.3	1.2	-13.0	2.0
CC(C)n1ncc2c(C(=O)NCCc3ccc(F)cc3)cc(C3CC3)nc21	-10.5	-7.1	0.0	11.4	.	-399.0
O=C1C(Cl)=C(N2CCN(c3ccccc3[N+](=O)[O-])CC2)C(=O)c2ccccc21	.	4.2	.	.	0.7	60.6*
O=C1CSCC(=O)N1c1ccccc1	-7.7	1.7	4.4	0.1	2.0	22.4
Cc1cnc(C(=O)Nc2ccc3c(c2)CCC3)cn1	39.2	-1.9	35.6	12.0	2.8	9.3
O=S(=O)(NC1=NCCCCC1)c1ccc(Cl)cc1Cl	-8.9	1.9	2.6	-6.3	.	3.4
COc1cccc(NC(=O)/C=C/c2ccc([N+](=O)[O-])cc2)c1	74.7*	-6.5	38.2	50.6*	14.5	11.3
CNC(=O)c1ccc(C)c(NC(=O)C2=C(C)OCCS2)c1	-28.9	0.7	-6.5	-6.8	-3.7	11.1
FC(F)(F)c1ccc(-c2nc3ccccc3s2)cc1	.	0.7	.	.	.	-26.9
CC1=NN(c2ccccc2)C(=O)C1	-8.1	3.0	-2.8	-5.2	0.8	49.1*
O=C1c2ccccc2CN1c1ccccc1	39.5	2.3	38.4	9.3	-4.7	-1.4
Cc1nc2cc(Nc3ccncc3)ccc2s1	-11.4	-7.5	-5.7	-1.8	56.1*	-2.5
O=c1[nH]n2c(=O)c3c([nH]c2c1N=Nc1cccc(Cl)c1)CCC3	.	1.5	.	.	-10.7	27.4
Cn1nccc1C(=O)Oc1cccc(/C=N/NC(=O)c2ccccc2O)c1	22.6	2.5	25.4	9.0	2.5	-307.4
O=C(NN1C(=O)C2C3C=CC(C3)C2C1=O)c1ccccc1 (stereo unspecified)	-11.9	2.7	6.2	-5.6	-5.0	12.0
Cc1cc2nc3ccc(=[N+](C)C)cc-3sc2cc1N	.	12.8	.	.	6.7	57.1*
CC1=NN(c2nc(-c3ccc(C)cc3)cs2)C(=O)C1N=Nc1cccc(O)c1 (stereo unspecified)	-7.3	4.2	-2.3	7.7	-2.7	35.8*
COc1ccc(OC)c(C(=O)c2ccc(C(=O)Nc3ccc4ccccc4c3)cc2)c1	-4.9	3.6	5.3	-0.6	-6.6	19.9
O=c1cc(CN2CCN(c3ccccc3O)CC2)nc2sccn12	-4.3	-42.6	-1.7	2.3	72.4*	-17.5
CC1Cc2ccccc2N1C(=O)COC(=O)c1ccco1 (stereo unspecified)	.	0.6	.	.	.	5.7
COc1ccc(/C(C#N)=C/c2ccccn2)cc1	63.8*	-2.3	6.1	53.8*	9.3	-281.0
Brc1ccc(-c2nc(-c3ccncc3)no2)o1	32.2	0.7	4.3	-16.7	-2.8	20.9
O=C(NN1C(=O)/C(=C/c2ccc(O)c([N+](=O)[O-])c2)SC1=S)c1ccccc1Cl	-18.0	31.7*	6.9	4.1	3.7	23.8
Nc1[nH]ncc1N=Nc1ccc(Cl)cc1	-43.3	-0.3	-1.9	-19.8	-2.1	47.9*
O=c1[nH]c(CCl)nc2cc(-c3ccc(F)cc3)sc12	88.6*	-1.7	47.4	78.9*	-17.9	-1.9
CCCCCCOC(=O)Nc1ccc(S(=O)(=O)Nc2cccc([N+](=O)[O-])c2)cc1	51.6*	1.9	-7.9	-6.7	-2.1	5.0
CN(C)c1ccc(-c2cc([C@H]3[C@@H]4C=CCC[C@@]4(C)C(=O)N3Cc3ccccc3)ccc2F)cc1	-2.7	47.8*	3.1	-1.1	2.5	-450.6
